In PubChem BioAssay AID623885 (Vanderbilt Specialized Chemistry Center, 2012):
Values joined by “and” are separate entries in the source; they are usually repeats but may differ in a detail not shown here. Identical values can stand only once. Active and inactive are the calls of the source.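 The calls were made as follows: active = mean half-maximal effective concentration under 30 µM; inactive = the rest.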

Target: Metabotropic glutamate receptor 3 (Rattus norvegicus) (UniProt P31422)
Test: inhibition of glutamate response at mGlu3 – thallium flux, HEK/GIRK cells, rat, dose response (AID 623885)
Conditions: HEK293 GIRK rat mGlu3, thallium flux fluorescence; for percent of glutamate max response: at 30 µM (top of the series)
How it was run: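 System: HEK cells stably co-expressing GIRK channels, M4 muscarinic receptor, rat mGlu3 / Medium: HEPES-buffered HBSS / Incubation: dye loading 1 h room temperature, compounds ~2.5 min / Measured by: thallium influx through GIRK, FluoZin-2 AM fluorescence / Probe or stimulus: thallium buffer ± agonist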

Sequence of Metabotropic glutamate receptor 3 (Rattus norvegicus) (P31422 whole entry, looked up): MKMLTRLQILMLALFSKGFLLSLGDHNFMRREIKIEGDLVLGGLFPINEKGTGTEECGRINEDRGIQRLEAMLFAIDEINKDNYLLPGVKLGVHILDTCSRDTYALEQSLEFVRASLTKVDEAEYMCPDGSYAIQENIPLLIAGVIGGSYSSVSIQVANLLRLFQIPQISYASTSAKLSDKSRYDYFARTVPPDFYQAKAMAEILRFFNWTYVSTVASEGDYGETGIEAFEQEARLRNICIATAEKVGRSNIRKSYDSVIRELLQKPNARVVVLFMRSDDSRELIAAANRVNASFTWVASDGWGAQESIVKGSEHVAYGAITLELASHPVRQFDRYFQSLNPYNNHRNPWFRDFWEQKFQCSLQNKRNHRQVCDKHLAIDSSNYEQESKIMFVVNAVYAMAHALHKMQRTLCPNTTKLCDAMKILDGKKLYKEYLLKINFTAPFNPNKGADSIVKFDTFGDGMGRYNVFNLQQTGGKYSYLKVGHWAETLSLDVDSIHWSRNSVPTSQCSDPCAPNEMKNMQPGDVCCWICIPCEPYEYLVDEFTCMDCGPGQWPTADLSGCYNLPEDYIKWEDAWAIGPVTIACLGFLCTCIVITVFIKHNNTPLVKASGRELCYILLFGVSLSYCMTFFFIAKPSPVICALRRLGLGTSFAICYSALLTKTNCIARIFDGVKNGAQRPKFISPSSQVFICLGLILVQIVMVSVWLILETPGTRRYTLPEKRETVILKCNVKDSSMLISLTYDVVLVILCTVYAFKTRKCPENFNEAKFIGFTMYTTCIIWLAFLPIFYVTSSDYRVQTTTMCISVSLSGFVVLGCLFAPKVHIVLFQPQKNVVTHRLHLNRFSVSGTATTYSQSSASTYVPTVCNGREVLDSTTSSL

SMILES	percent of glutamate max response	IC50
COc1ccc(C#Cc2ccc(C(=O)N3CCC4CCCCC4C3)cc2)cc1 (stereo not given)	inactive	
O=C(c1ccc(C#CC2(O)CCCC2)cc1)N1CCC(O)CC1	inactive	
CN(C)CC#Cc1ccc(C(=O)N2CCC(O)CC2)cc1	inactive	
COc1ccc(C#Cc2ccc(C(=O)N[C@H](C)C3CC3)cc2)cc1	69	
COc1ccc(C#Cc2ccc(C(=O)N(CCO)c3ccccc3)cc2)cc1	inactive	
O=Cc1ccc(C#Cc2ccc(C(=O)N3CCC(O)CC3)cc2)cc1	21.8	
COc1ccc(C#Cc2ccc(C(=O)NC3CCC3)cc2)cc1	inactive	
COCC(C)NC(=O)c1ccc(C#Cc2ccc(OC)cc2)cc1 (stereo not given)	inactive	
Cn1ccnc1C#Cc1ccc(C(=O)N2CCC(O)CC2)cc1	inactive	
COc1ccc(C#Cc2ccc(C(=O)N3CCN(c4ccccc4OC)CC3)cc2)cc1	inactive	
O=C(c1ccc(C#CCN2C(=O)c3ccccc3C2=O)cc1)N1CCC(O)CC1	inactive	
COc1ccc(C#Cc2ccc(C(=O)N3CCC(O)(c4ccc(Cl)c(C(F)(F)F)c4)CC3)cc2)cc1	117	
CCN1CCC[C@H]1CNC(=O)c1ccc(C#Cc2ccc(OC)cc2)cc1	5.77	
COc1ccc(C#Cc2ccc(C(=O)N3CCC[C@@H](C(=O)O)C3)cc2)cc1	19.5	
CC(C)(C)C#Cc1ccc(C(=O)N2CCC(O)CC2)cc1	inactive	
COc1ccc(C#Cc2ccc(C(=O)N3CCC[C@H](C(=O)O)C3)cc2)cc1	0.55	
O=C(c1ccc(C#Cc2ccc(C(F)(F)F)cc2)cc1)N1CCC(O)CC1	54.2	
COc1ccc(C#Cc2ccc(C(=O)N3CCC(C)(O)CC3)cc2)cc1	5.42	
COc1ccc(C#Cc2ccc(C(=O)NCc3ccc(C(C)(C)C)cc3)cc2)cc1	inactive	
CC(C)(C)OC(=O)N1CCC(NC(=O)CN2CCc3cc(C#Cc4ccccc4)ccc3C2=O)CC1	33.8	
CCC(N)(C#Cc1ccc(C(=O)N2CCC(O)CC2)cc1)CC	inactive	

SMILES	percent of glutamate max response	IC50
COc1ccc(C#Cc2ccc(C(=O)NC(C)(C)C)cc2)cc1	inactive	
COc1ccc(C#Cc2ccc(C(=O)NCC(C)O)cc2)cc1 (stereo not given)	inactive	
COc1ccc(C#Cc2ccc(C(=O)N3CCN(C(C)C)CC3)cc2)cc1	1.26	
CC(C)(C)c1ccc(C#Cc2ccc(C(=O)N3CCC(O)CC3)cc2)cc1	inactive	
O=C(c1ccc(C#Cc2ccc(Cl)cc2)cc1)N1CCC(O)CC1	51.6	
COc1ccc(C#Cc2cccc(C(=O)N3CCC(O)CC3)c2)cc1	13.9	
COc1ccc(C#Cc2ccc(C(=O)N3CCOCC3)cc2)cc1	65.1	
COc1ccc(C#Cc2ccc(C(=O)NCCCCO)cc2)cc1	inactive	
COc1ccc(C#Cc2ccc(C(=O)NC(C)C)cc2)cc1	inactive	
COc1ccc(C#Cc2ccc(C(=O)N3CCC(OC)CC3)cc2)cc1	inactive	
CCOC(=O)C#Cc1ccc(C(=O)N2CCC(O)CC2)cc1	inactive	
O=C(c1ccc(C#Cc2ccc(-c3ccccc3)cc2)cc1)N1CCC(O)CC1	inactive	
COc1ccc(C#Cc2ccc(C(=O)NCCC(C)(C)O)cc2)cc1	114	
COc1ccc(C#Cc2ccc(C(=O)N3CCCCC3CO)cc2)cc1 (stereo not given)	55.9	
COc1ccc(C#Cc2ccc(C(=O)NCCCO)cc2)cc1	inactive	
CN(C)c1ccc(C#Cc2ccc(C(=O)N3CCC(O)CC3)cc2)cc1	inactive	
COc1ccc(C#Cc2ccc(C(=O)NC3CCC(C)CC3)cc2)cc1 (stereo not given)	inactive	
COc1cccc(C#Cc2ccc(C(=O)N3CCC(O)CC3)cc2)c1	inactive	
CC(C)CCC#Cc1ccc(C(=O)N2CCC(O)CC2)cc1	24.7	
O=C(c1ccc(C#CCCCN2C(=O)c3ccccc3C2=O)cc1)N1CCC(O)CC1	inactive	
COc1ccc(C#Cc2ccc(C(=O)NCCC(C)(C)C)cc2)cc1	inactive	

SMILES	percent of glutamate max response	IC50
COc1ccc(C#Cc2ccc(C(=O)N3CCC(C#N)(c4ccccc4)CC3)cc2)cc1	inactive	
Cc1ccc(C#Cc2ccc(C(=O)N3CCC(O)CC3)cc2)cc1	33.9	
CCc1ccc(C#Cc2ccc(C(=O)N3CCC(O)CC3)cc2)cc1	62	
O=C(c1ccc(C#Cc2ccccc2F)cc1)N1CCC(O)CC1	22.4	
O=C(c1ccc(C#CCOCC2CO2)cc1)N1CCC(O)CC1 (stereo not given)	inactive	
N#CCCCC#Cc1ccc(C(=O)N2CCC(O)CC2)cc1	inactive	
O=C(CN1CCc2cc(C#Cc3ccccc3)ccc2C1=O)NCCN1CCCCC1	3.68	
COc1ccc(C#Cc2ccc(C(=O)N3CCC(O)CC3)cc2)cc1	7.43	
COc1ccc(C#Cc2ccc(C(=O)N3CCC(CO)C3)cc2)cc1 (stereo not given)	14.7	
O=Cc1ccccc1C#Cc1ccc(C(=O)N2CCC(O)CC2)cc1	43.7	
COc1ccc(C#Cc2ccc(C(=O)N3CCC(C(C)=O)(c4ccccc4)CC3)cc2)cc1	inactive	
Cc1ccccc1C#Cc1ccc(C(=O)N2CCC(O)CC2)cc1	10.8	
COc1ccc(C#Cc2ccc(C(=O)N3CCN(c4ccccc4)CC3)cc2)cc1	inactive	
COc1ccc(C#Cc2ccc(C(=O)NC(C)(C)CO)cc2)cc1	162	
CCN(CC)CC#Cc1ccc(C(=O)N2CCC(O)CC2)cc1	inactive	
COc1ccc(C#Cc2ccc(C(=O)N3CCCC3)cc2)cc1	35.3	
O=C(c1ccc(C#Cc2cccc3ccccc23)cc1)N1CCC(O)CC1	32.7	
COc1ccc(C#Cc2ccc(C(=O)N3CCC[C@@H](CO)C3)cc2)cc1	-0.47	1.48 µM
O=C(c1ccc(C#CCN2N=NCc3ccccc32)cc1)N1CCC(O)CC1	inactive	
O=C(c1ccc(C#Cc2ccccn2)cc1)N1CCC(O)CC1	inactive	
COc1ccc(C#Cc2ccc(C(=O)N[C@H](C)C3CCCCC3)cc2)cc1	inactive	

SMILES	percent of glutamate max response	IC50
CCC(C)(O)C#Cc1ccc(C(=O)N2CCC(O)CC2)cc1 (stereo not given)	inactive	
COc1ccc(C#Cc2ccc(C(=O)N3CCCC(CO)C3)cc2)cc1 (stereo not given)		2.46 µM
CC(C)CC#Cc1ccc(C(=O)N2CCC(O)CC2)cc1	inactive	
O=C(c1ccc(C#CCOc2ccccc2)cc1)N1CCC(O)CC1	37.7	
O=C(c1ccc(C#CCCCCCl)cc1)N1CCC(O)CC1	47.8	
COc1ccc(C#Cc2ccc(C(=O)Nc3ccc(F)cn3)cc2)cc1	63.9	
CCCCN(CCO)C(=O)c1ccc(C#Cc2ccc(OC)cc2)cc1	8.56	
O=C(c1ccc(C#CCc2ccccc2)cc1)N1CCC(O)CC1	42.2	
CCOC1CCN(C(=O)c2ccc(C#Cc3ccc(OC)cc3)cc2)CC1	inactive	
CCCC1(O)CCN(C(=O)c2ccc(C#Cc3ccc(OC)cc3)cc2)CC1	inactive	
O=C(c1ccc(C#Cc2c(C(F)(F)F)cccc2C(F)(F)F)cc1)N1CCC(O)CC1	54.9	
COc1ccc(C#Cc2ccc(C(=O)N[C@H](C)C(C)C)cc2)cc1	inactive	
O=C(c1ccc(C#CCc2ccsc2)cc1)N1CCC(O)CC1	16.1	
COc1ccc(C#Cc2ccccc2C(=O)N2CCC(O)CC2)cc1	inactive	
O=C(c1ccc(C#CC2CC2)cc1)N1CCC(O)CC1	inactive	
COc1ccccc1C#Cc1ccc(C(=O)N2CCC(O)CC2)cc1	inactive	
O=C(c1ccc(C#CC2=CCCCC2)cc1)N1CCC(O)CC1	46.1	
COc1ccc(C#Cc2ccc(C(=O)N3CCCC(O)C3)cc2)cc1 (stereo not given)	-1.25	
O=C(CN1CCc2cc(C#Cc3ccccc3)ccc2C1=O)N1CCC2CCCCC2C1 (stereo not given)	26.5 and 64.7	
CCC1(O)CCN(C(=O)c2ccc(C#Cc3ccc(OC)cc3)cc2)CC1	46.4	
COc1ccc(C#Cc2ccc(C(=O)N[C@H]3CCCCNC3=O)cc2)cc1	inactive	
